From ChEMBL document CHEMBL4680213, “Novel androgen receptor antagonist identified by structure-based virtual screening, structural optimization, and biological evaluation” (Eur J Med Chem, 2020)
Active and inactive are the calls of the source. The calls are words filed in the database; no cut-off is given here.

Key:
Androgen receptor [1] = molecular target: T1, Androgen receptor (Homo sapiens, UniProt P10275); type: cell-based, LNCaP
T1 sequence (P10275 whole entry): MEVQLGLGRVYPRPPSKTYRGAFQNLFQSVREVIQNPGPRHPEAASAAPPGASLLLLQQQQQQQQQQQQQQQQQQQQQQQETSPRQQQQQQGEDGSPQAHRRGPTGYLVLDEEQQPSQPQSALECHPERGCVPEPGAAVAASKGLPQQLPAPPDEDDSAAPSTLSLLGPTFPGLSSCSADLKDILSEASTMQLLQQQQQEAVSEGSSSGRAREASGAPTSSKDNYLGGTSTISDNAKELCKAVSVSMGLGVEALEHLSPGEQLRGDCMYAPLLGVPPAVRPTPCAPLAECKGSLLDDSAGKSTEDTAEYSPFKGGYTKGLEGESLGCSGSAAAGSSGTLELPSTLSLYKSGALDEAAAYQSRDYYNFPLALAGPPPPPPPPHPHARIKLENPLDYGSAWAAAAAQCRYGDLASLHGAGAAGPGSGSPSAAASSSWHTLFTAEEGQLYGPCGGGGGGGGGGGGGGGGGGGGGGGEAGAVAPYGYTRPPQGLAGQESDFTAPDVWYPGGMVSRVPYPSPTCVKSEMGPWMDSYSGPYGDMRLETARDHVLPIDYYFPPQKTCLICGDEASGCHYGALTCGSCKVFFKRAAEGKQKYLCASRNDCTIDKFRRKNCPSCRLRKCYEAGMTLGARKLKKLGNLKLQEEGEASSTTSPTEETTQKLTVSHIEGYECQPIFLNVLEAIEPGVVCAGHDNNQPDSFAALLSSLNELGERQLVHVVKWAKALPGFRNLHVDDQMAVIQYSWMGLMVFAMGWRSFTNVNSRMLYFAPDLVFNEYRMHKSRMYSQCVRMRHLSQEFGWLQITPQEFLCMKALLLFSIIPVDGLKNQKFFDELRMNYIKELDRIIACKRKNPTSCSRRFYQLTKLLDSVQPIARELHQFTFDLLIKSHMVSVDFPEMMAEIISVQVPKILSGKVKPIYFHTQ

LNCaP C4-2 = assay: Antiproliferative activity against human LNCaP C4-2 cells assessed as reduction in cell proliferation measured after 72 hrs by MTT assay; type: functional, cell-based
Outline: (§1)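 LNCaP, C4-2, PC3 and DU145 seeded in RPMI-1640 with 5% charcoal-stripped serum (LNCaP 3×10^3, the others 1.5×10^3 cells/well). After 24 h at 37 °C, treated with 5 nM DHT and serial compound dilutions for 72 h. MTT 4 h, formazan dissolved overnight in 10% SDS-0.1% HCl-PBS. A570 read with 650 nm reference.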

PC-3 = assay: Antiproliferative activity against human PC-3 cells assessed as reduction in cell proliferation measured after 72 hrs by MTT assay; type: functional, cell-based
Outline: as §1

LNCaP [2] = assay: Antiproliferative activity against human LNCaP cells assessed as reduction in cell proliferation measured after 72 hrs by MTT assay; type: functional, cell-based
Outline: as §1

DU-145 = assay: Antiproliferative activity against human DU-145 cells assessed as reduction in cell proliferation measured after 72 hrs by MTT assay; type: functional, cell-based
Outline: as §1

[3] = molecular target: T2, Prostate-specific antigen (Homo sapiens, UniProt P07288); assay: Inhibition of prostate specific antigen in human LNCaP cells; type: cell-based
T2 sequence (P07288 whole entry): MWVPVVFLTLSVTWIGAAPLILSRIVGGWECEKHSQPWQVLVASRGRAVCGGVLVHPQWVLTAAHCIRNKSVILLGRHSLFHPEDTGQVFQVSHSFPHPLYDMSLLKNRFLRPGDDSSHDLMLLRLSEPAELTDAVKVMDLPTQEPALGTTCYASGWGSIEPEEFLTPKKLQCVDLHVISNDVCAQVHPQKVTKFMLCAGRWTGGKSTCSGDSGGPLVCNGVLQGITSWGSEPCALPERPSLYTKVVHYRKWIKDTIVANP

NIH3T3 = assay: Cytotoxicity against mouse NIH/3T3 cells assessed as reduction in cell viability at 50 uM after 24 hrs by MTT assay; type: cell-based; conditions: nih3t3, 24 h
Androgen receptor [4] = molecular target: T1, Androgen receptor; assay: Displacement of fluormone-AL green from GST-tagged androgen receptor LBD (unknown origin) measured after 4 hrs by fluorescence polarization assay
[5] = molecular target: T3, Androgen receptor (Homo sapiens) (UniProt P10275); assay: Displacement of fluormone-AL green from GST-tagged androgen receptor LBD (unknown origin) at 10 uM measured after 4 hrs by fluorescence polarization assay; conditions: filed as antagonist
T3 sequence (whole entry): T1 sequence (P10275 whole entry)
Outline: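 PolarScreen AR competitor assay. Compound mixed with GST-tagged AR-LBD and Fluormone AL Green in AR Green assay buffer, incubated 4 h at room temperature protected from light. Fluorescence polarization (mP) measured.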

[6] = molecular target: T3, Androgen receptor (Homo sapiens); assay: Antagonist activity at androgen receptor in human LNCaP cells transfected with ARR2 PB-eGFP assessed as inhibition of DHT-induced transcriptional activity at 10 uM measured after 3 days by fluorescence assay relative to control; type: cell-based; conditions: filed as antagonist, time 3.0 day
Outline: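 LNCaP-ARR2PB-eGFP reporter cells in RPMI-1640 starved 5 days in 5% charcoal-stripped serum. Seeded at 3.5×10^4 cells/well, 24 h at 37 °C, 5% CO2. Co-treated with 5 nM DHT and compound at 10 µM (screen) or 0–50 µM. Fluorescence read after 3 days (ex 485, em 535 nm).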

LNCaP [7] = assay: Effect on prostate specific antigen mRNA expression in human LNCaP cells at 0.1 to 10 uM measured after 48 hrs by SYBR green dye based qPCR analysis; type: functional, cell-based; conditions: dose 0.1-10 µM
Outline: (§2)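 LNCaP cells kept in medium with 5% charcoal-stripped serum in six-well plates. Treated with DHT 5 nM plus compound at 0.1, 1 or 10 μM, or DMSO. mRNA extracted 48 h after treatment, reverse transcribed and quantified by qPCR.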

[8] = molecular target: T3, Androgen receptor (Homo sapiens); assay: Antagonist activity at androgen receptor in human LNCaP cells assessed as reduction in DHT-induced TMPRSS2 mRNA expression after 48 hrs by SYBR green dye based qPCR analysis; type: cell-based; conditions: filed as antagonist
Outline: as §2

IC50 (Androgen receptor [1]) [nM]	inhibition [5]	SMILES	Activity (LNCaP C4-2)	Activity (PC-3)	Activity (DU-145)	further results
20400		Clc1ccc(C2Nc3ccc4ccccc4c3C3OCCCC23)c(Cl)c1 (stereo unspecified)				
5600		c1ccc(C2Nc3ccc4ccccc4c3C3C4CCC(C4)C23)cc1 (stereo unspecified)				
		CNC(=O)c1ccc(N2C(=S)N(c3ccc(C#N)c(C(F)(F)F)c3)C(=O)C2(C)C)cc1F [ENZALUTAMIDE]	Active	Active	Active	Activity (LNCaP [2]): Active; IC50 [3]: 130 nM
2400	Active	Clc1ccccc1C1Nc2ccc3ccccc3c2C2C=CCC21 (stereo unspecified)	Active	Active	Active	Activity (NIH3T3): Non-Toxic; IC50 (Androgen receptor [4]): 4020 nM; inhibition [6]: > 50%
220	Active	Fc1ccccc1C1Nc2ccc3ccccc3c2C2C=CCC21 (stereo unspecified)				
150	Active	Brc1ccc(C2Nc3ccc4ccccc4c3C3C=CCC32)cc1 (stereo unspecified)	Active	Active	Active	Activity (LNCaP [7]): Active; Activity (NIH3T3): Non-Toxic; Activity [8]: Dose-dependent effect; Activity (LNCaP [2]): Active
820	Active	CCOC(=O)C1Nc2ccc3ccccc3c2C2C=CCC12 (stereo unspecified)				
1920	Active	Clc1ccc(C2Nc3ccc4ccccc4c3C3C=CCC32)cc1 (stereo unspecified)				
7450		Clc1ccc(C2Nc3ccc4ccccc4c3C3C4CCC(C4)C23)cc1 (stereo unspecified)				
